# Columns and labels:
# Type in all cases: functional
# SK-OV-3 = assay: Cytotoxicity against human SKOV3 cells at 100 uM after 2 days by sulforhodamine B assay; settings: SK-OV-3, 48 h
# Outline: (§1)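 Five human cancer lines (HT-29, DU-145, A-549, SK-MEL-2, SK-OV-3) seeded at 3–7 × 10³ cells/well; compounds at 100 µM added in duplicate; 37 °C, 5% CO₂, two days. Fixed with formalin, SRB stained, washed with 1% acetic acid, dye solubilized in 10 mM unbuffered Tris base; OD at 520 nm. Read-out is % inhibition.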
# HT-29 [1] = assay: Cytotoxicity against human HT-29 cells at 100 uM after 2 days by sulforhodamine B assay; settings: HT-29, 48 h; outline: as §1
# A549 = assay: Cytotoxicity against human A549 cells at 100 uM after 2 days by sulforhodamine B assay; settings: A549, 48 h; outline: as §1
# SK-MEL-2 = assay: Cytotoxicity against human SK-MEL-2 cells at 100 uM after 2 days by sulforhodamine B assay; settings: SK-MEL-2, 48 h; outline: as §1
# DU-145 [2] = assay: Cytotoxicity against human DU145 cells at 100 uM after 2 days by sulforhodamine B assay; settings: DU-145, 48 h; outline: as §1
# DU-145 [3] = assay: Growth inhibition of human DU145 cells after 2 days by MTT assay; settings: DU-145, 48 h
# Outline: (§2)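 HT-29 and DU-145 cells seeded at 5 × 10⁴ cells/mL; serial concentrations added in duplicate; 37 °C, 5% CO₂, two days. MTT dye (Cell Titer96) for up to 4 h at 37 °C, then solubilization/stop mix overnight at room temperature; OD at 570 nm. GI₅₀ = concentration giving 50% growth inhibition; mean ± SEM of three or more experiments; doxorubicin as internal standard.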
# HT-29 [4] = assay: Growth inhibition of human HT-29 cells after 2 days by MTT assay; settings: HT-29, 48 h; outline: as §2
SMILES,inhibition at 100 µM (SK-OV-3) [%],inhibition at 100 µM (HT-29 [1]) [%],inhibition at 100 µM (A549) [%],inhibition at 100 µM (SK-MEL-2) [%],inhibition at 100 µM (DU-145 [2]) [%],GI50 (DU-145 [3]) [µM],GI50 (HT-29 [4]) [µM]
O=C(Nn1c(-c2cccc([N+](=O)[O-])c2)nc2c(-c3ccc(Cl)cc3)n[nH]c2c1=O)c1cccnc1,30.2,15.1,19.7,16.3,31,,
O=C(Nn1c(CCC2CCCC2)nc2c(-c3ccc(Cl)cc3)n[nH]c2c1=O)c1ccccc1,,87.3,,,89.6,10.2,1.8
O=C(Nn1c(-c2ccccc2)nc2c(-c3ccc(Cl)cc3)n[nH]c2c1=O)c1ccccc1,,92,,,90.2,20.1,20.6
COc1cccc(-c2nc3c(-c4cccc(Cl)c4)n[nH]c3c(=O)n2NC(=O)c2ccccc2)c1,,91,,81.9,93.5,,
COc1cccc(-c2nc3c(-c4ccc(Cl)cc4)n[nH]c3c(=O)n2NC(=O)c2ccccc2)c1,81.7,87.3,81.8,84.9,94.1,17.9,20.4
CCCc1n[nH]c2c(=O)n(NC(=O)c3ccccc3)c(-c3cccc(OC)c3)nc12,9.96,6.27,20.7,16.7,23.6,,
O=C(Nn1c(CCc2ccccc2)nc2c(-c3ccc(Cl)cc3)n[nH]c2c1=O)c1ccccc1,,86.5,,,85.6,86.7,23.4
COc1cccc2c1C(=O)c1c(O)c3c(c(O)c1C2=O)C[C@@](O)(C(=O)CO)C[C@@H]3O[C@H]1C[C@H](N)[C@H](O)[C@H](C)O1 [DOXORUBICIN],,60.9,,,62.8,0.35,0.85
COc1cccc(Cc2nc3c(-c4ccc(Cl)cc4)n[nH]c3c(=O)n2NC(=O)c2ccccc2)c1,,89.3,,,93.2,44.9,22.1
O=C(Nn1c(-c2cccc([N+](=O)[O-])c2)nc2c(CCc3ccccc3)n[nH]c2c1=O)c1cccnc1,30.1,20.1,19,28.5,22.5,,
O=C(Nn1c(-c2cccc([N+](=O)[O-])c2)nc2c(-c3ccc(F)cc3)n[nH]c2c1=O)c1cccnc1,19.3,24.7,28.8,24.5,24.9,,
CC(C)(C)c1ccc(C(=O)Nn2c(CC3CCCCC3)nc3c(-c4ccc(Cl)cc4)n[nH]c3c2=O)cc1,,72.3,,,65.2,> 100,1.06
COc1cccc(-c2nc3c(-c4ccc(C5CCNCC5)cc4)n[nH]c3c(=O)n2NC(=O)c2ccncc2)c1,18.2,28.1,32.4,23.4,37,,
CC(C)Cc1n[nH]c2c(=O)n(NC(=O)c3ccncc3)c(-c3cccc([N+](=O)[O-])c3)nc12,35.8,,,38.7,55.3,,
O=C(Nn1c(-c2cccc([N+](=O)[O-])c2)nc2c(-c3ccc(Cl)cc3)n[nH]c2c1=O)c1ccccc1,86.8,87.8,88.6,89,94.2,17.1,18.4
O=C(Nn1c(-c2cccc([N+](=O)[O-])c2)nc2c(CCc3ccccc3)n[nH]c2c1=O)c1ccccc1,,89.7,73.9,92,92.5,,
CCCc1n[nH]c2c(=O)n(NC(=O)c3ccccc3)c(-c3cccc([N+](=O)[O-])c3)nc12,28.8,18.7,33.2,22.9,27.8,,
O=C(Nn1c(-c2cccc([N+](=O)[O-])c2)nc2c(-c3ccco3)n[nH]c2c1=O)c1ccccc1,17.9,21.2,18.7,23,16.1,,
COc1cccc(-c2nc3c(-c4ccco4)n[nH]c3c(=O)n2NC(=O)c2ccccc2)c1,35.2,49.8,53.8,43.2,50.5,,
CCCc1nc2c(-c3ccc(Cl)cc3)n[nH]c2c(=O)n1NC(=O)c1ccccc1,,91.1,,,89.4,29.2,9.26
O=C(Nn1c(-c2cccc([N+](=O)[O-])c2)nc2c(-c3ccco3)n[nH]c2c1=O)c1cccnc1,-0.61,11.7,1.51,19.2,1.66,,
CCCc1nc2c(-c3ccc(Cl)cc3)n[nH]c2c(=O)n1NC(=O)Cc1ccccc1,,91.4,,,89.7,16,15.2
O=C(Nn1c(-c2cccc([N+](=O)[O-])c2)nc2c(-c3cccc(Cl)c3)n[nH]c2c1=O)c1ccccc1,,89.8,,78.2,93.8,,
CC(C)(C)c1ccc(C(=O)Nn2c(CCC3CCCC3)nc3c(-c4ccc(Cl)cc4)n[nH]c3c2=O)cc1,,76.8,,,64.2,21.5,20.6
O=C(Nn1c(-c2cccc([N+](=O)[O-])c2)nc2c(-c3ccc(F)cc3)n[nH]c2c1=O)c1ccccc1,77.7,92,80.7,88.5,90.8,,
CCCc1n[nH]c2c(=O)n(NC(=O)c3ccncc3)c(-c3cccc(OC)c3)nc12,4.04,0.07,11.2,11.4,4.04,,
O=C(Nn1c(-c2cccc([N+](=O)[O-])c2)nc2c(-c3cccs3)n[nH]c2c1=O)c1cccnc1,,3.9,10.2,3.26,32.8,,
COc1cccc(-c2nc3c(-c4ccc(Cl)cc4)n[nH]c3c(=O)n2NC(=O)c2ccncc2)c1,42.5,46,46,39.6,54.4,,
COc1cccc(-c2nc3c(-c4ccco4)n[nH]c3c(=O)n2NC(=O)c2cccnc2)c1,25,12.8,14.9,34.1,30.1,,
CCCc1n[nH]c2c(=O)n(NC(=O)c3ccncc3)c(-c3cccc([N+](=O)[O-])c3)nc12,15.1,-0.83,9.95,14.2,15.1,,

# From ChEMBL document CHEMBL1154962, “Novel 6-N-arylcarboxamidopyrazolo[4,3-d]pyrimidin-7-one derivatives as potential anti-cancer agents” (2010)
